In ChEMBL document CHEMBL3352265, “Potentially bioactive organotin(IV) compounds: synthesis, characterization, in vitro bioactivities and interaction with SS-DNA” (Eur J Med Chem, 2014):
≈ marks a conversion by molar mass, not a printed value. Calls of active or inactive are those of the source. The rule behind the calls is not given here.

Experiments:
[1] = system: Escherichia coli; test: Antibacterial activity against Escherichia coli ATCC 15224 at 40 mg/mL after 24 hrs by disc diffusion method; assay type: functional; settings: ATCC 15224, 24 h, read-out: DIZ
Summary of the method: (§1)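 Disc diffusion. Strains grown in nutrient broth at 37 °C for 24 h. 1% culture (about 10^6 CFU/mL) mixed into nutrient agar at 45 °C and poured. 4 mm paper discs received compound at 40 mg/mL stock in DMSO; final concentrations tested were […]. DMSO served as negative control, roxithromycin and cefixime as positive controls. Triplicate plates incubated at 37 °C for 24 h. Complete-inhibition zone diameter (mm) recorded as the mean of 3.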

[2] = system: Aspergillus fumigatus; test: Antifungal activity against Aspergillus fumigatus FCBP 66 at 40 mg/mL after 7 days by disc diffusion method; assay type: functional; settings: FCBP 66, 168 h, read-out: DIZ
Summary of the method: (§2)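 Disc diffusion on SDA. Fungi cultured at 28 °C for 24 h. 4 mm discs received compound at 40 mg/mL stock in DMSO. DMSO served as negative control, terbinafine as positive control. Plates incubated at 28 °C for 7 days. Growth diameter (mm) measured and inhibition calculated against the negative control. MIC taken as the lowest concentration with no growth.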

[3] = system: Escherichia coli; test: Induction of Escherichia coli pBR322 DNA damage assessed as open circular form at 10 ug/ml after 60 mins by gel electrophoresis
[4] = system: Aspergillus niger; test: Antifungal activity against Aspergillus niger FCBP 0198 at 40 mg/mL after 7 days by disc diffusion method; assay type: functional; settings: FCBP 0198, 168 h, read-out: DIZ; summary of the method: as §2
[5] = system: Bordetella bronchiseptica; test: Antibacterial activity against Bordetella bronchiseptica ATCC 4617 at 40 mg/mL after 24 hrs by disc diffusion method; assay type: functional; settings: ATCC 4617, 24 h, read-out: DIZ; summary of the method: as §1
[6] = system: Agrobacterium tumefaciens; test: Antitumor activity against Agrobacterium tumefaciens -induced tumor after 21 days by potato disc bioassay technique; assay type: functional, organism-based; settings: 504 h
Summary of the method: (§3)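 Potato disc assay with 48 h culture of A. tumefaciens At-10. Inoculum contained compound at […]. Red-skinned potatoes sterilized in 0.1% HgCl2; 8 mm × 4 mm discs placed ten per 1.5% agar plate, […] each. Incubated at 28 °C in the dark for 21 days, in triplicate. Discs stained with Lugol's and tumors counted. Percent inhibition calculated against the negative control.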

[7] = system: Escherichia coli; test: Induction of Escherichia coli pBR322 DNA damage assessed as open circular form at 100 ug/ml after 60 mins by gel electrophoresis
[8] = system: Mucor; test: Antifungal activity against Mucor FCBP 0400 at 40 mg/mL after 7 days by disc diffusion method; assay type: functional; settings: FCBP 0400, 168 h, read-out: DIZ; summary of the method: as §2
[9] = system: Bordetella bronchiseptica; test: Antibacterial activity against Bordetella bronchiseptica ATCC 4617 after 18 hrs by microdilution method; assay type: functional; settings: ATCC 4617, 18 h
Summary of the method: (§4)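 Broth microdilution. Twofold dilutions in culture broth at […]. Each well inoculated with bacterial suspension (10^8 CFU/mL, about 10^5 CFU/well). Sterility control and growth control (broth plus DMSO) included. Incubated at 36 °C for 18 h, in triplicate. MIC taken as the lowest concentration inhibiting growth, given in micrograms per mL.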

[10] = system: Salmonella typhimurium; test: Antibacterial activity against Salmonella typhimurium ATCC 14028 at 40 mg/mL after 24 hrs by disc diffusion method; assay type: functional, Salmonella enterica subsp. enterica serovar Typhimurium; settings: Salmonella enterica, ATCC 14028, 24 h; read-out: DIZ; summary of the method: as §1
[11] = system: Salmonella typhimurium; test: Antibacterial activity against Salmonella typhimurium ATCC 14028 after 18 hrs by microdilution method; assay type: functional, Salmonella enterica subsp. enterica serovar Typhimurium; settings: Salmonella enterica, ATCC 14028, 18 h; summary of the method: as §4
[12] = system: Agrobacterium tumefaciens; test: Antitumor activity against Agrobacterium tumefaciens -induced tumor at 1000 ug/ml after 21 days by potato disc bioassay technique; assay type: functional; summary of the method: as §3
[13] = system: Klebsiella aerogenes; test: Antibacterial activity against Enterobacter aerogenes ATCC 13048 at 40 mg/mL after 24 hrs by disc diffusion method; assay type: functional; settings: ATCC 13048, 24 h, read-out: DIZ; summary of the method: as §1
[14] = system: Leishmania major; test: Antileishmanial activity against Leishmania major kwh 23 after 72 hrs using neobar counting by microscopy; assay type: functional, organism-based; settings: kwh 23, 72 h
Summary of the method: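 Leishmania major promastigotes grown 7 days at 24 °C in medium 199 with 10% FBS. Samples as 10,000 ppm DMSO stocks, added to reach 200 ppm in the first row and serially diluted in 96-well plates, DMSO kept <5%. DMSO negative and amphotericin B positive controls. Incubated 72 h at 24 °C. Mortality counted in a counting chamber by light microscopy. Run 3 times. IC50 is the concentration giving 50% parasite reduction.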

[15] = system: Staphylococcus aureus; test: Antibacterial activity against Staphylococcus aureus ATCC 6538 at 40 mg/mL after 24 hrs by disc diffusion method; assay type: functional; settings: ATCC 6538, 24 h, read-out: DIZ; summary of the method: as §1
[16] = system: Artemia salina; test: Cytotoxicity in brine shrimp assessed as mortality after 24 hrs; assay type: functional; settings: read-out: LD50 (the source's name)
[17] = system: Escherichia coli; test: Antibacterial activity against Escherichia coli ATCC 15224 after 18 hrs by microdilution method; assay type: functional; settings: ATCC 15224, 18 h; summary of the method: as §4
[18] = system: Bacillus spizizenii; test: Antibacterial activity against Bacillus subtilis ATCC 6633 after 18 hrs by microdilution method; assay type: functional; settings: ATCC 6633, 18 h; summary of the method: as §4
[19] = system: Agrobacterium tumefaciens; test: Antitumor activity against Agrobacterium tumefaciens -induced tumor at 10 ug/ml after 21 days by potato disc bioassay technique; assay type: functional; summary of the method: as §3
[20] = system: Escherichia coli; test: Induction of Escherichia coli pBR322 DNA damage assessed as open circular form at 1000 ug/ml after 60 mins by gel electrophoresis
[21] = system: Bacillus spizizenii; test: Antibacterial activity against Bacillus subtilis ATCC 6633 at 40 mg/mL after 24 hrs by disc diffusion method; assay type: functional; settings: ATCC 6633, 24 h, read-out: DIZ; summary of the method: as §1
[22] = system: Staphylococcus aureus; test: Antibacterial activity against Staphylococcus aureus ATCC 6538 after 18 hrs by microdilution method; assay type: functional; settings: ATCC 6538, 18 h; summary of the method: as §4
[23] = system: Agrobacterium tumefaciens; test: Antitumor activity against Agrobacterium tumefaciens -induced tumor at 100 ug/ml after 21 days by potato disc bioassay technique; assay type: functional; summary of the method: as §3
[24] = system: Escherichia coli; test: Induction of Escherichia coli pBR322 DNA damage assessed as open circular form at 1 ug/ml after 60 mins by gel electrophoresis
[25] = system: Aspergillus flavus; test: Antifungal activity against Aspergillus flavus FCBP 0064 at 40 mg/mL after 7 days by disc diffusion method; assay type: functional; settings: FCBP 0064, 168 h, read-out: DIZ; summary of the method: as §2

COc1ccccc1NC(=O)CCC(=O)O
zone of inhibition at 40000 µg/mL [1]: 16 mm | zone of inhibition at 40000 µg/mL [2]: 0 mm | Activity [3]: inactive | zone of inhibition at 40000 µg/mL [4]: 0 mm | zone of inhibition at 40000 µg/mL [5]: 9 mm | IC50 [6]: 410 µg/mL (≈ 1840 µM) | Activity [7]: inactive | zone of inhibition at 40000 µg/mL [8]: 0 mm | MIC [9]: 200 µg/mL (≈ 896 µM) | zone of inhibition at 40000 µg/mL [10]: 8 mm | MIC [11]: 200 µg/mL (≈ 896 µM) | Activity [12]: 62.64% | zone of inhibition at 40000 µg/mL [13]: 0 mm | IC50 [14]: 0.00342 µg/mL (≈ 0.0153 µM) | zone of inhibition at 40000 µg/mL [15]: 11 mm | LC50 [16]: 192 µg/mL (≈ 861 µM) | MIC [17]: 100 µg/mL (≈ 448 µM) | MIC [18]: 200 µg/mL (≈ 896 µM) | Activity [19]: 5.63% | Activity [20]: inactive | zone of inhibition at 40000 µg/mL [21]: 10 mm | MIC [22]: 100 µg/mL (≈ 448 µM) | Activity [23]: 31.14% | Activity [24]: inactive | zone of inhibition at 40000 µg/mL [25]: 0 mm
